From ChEMBL document CHEMBL4392843, “Structure and biological evaluation of new cyclic and acyclic laxaphycin-A type peptides” (Bioorg Med Chem, 2019) come the findings set out here.

Data set [1] relates to SH-SY5Y. Put plainly: Cytotoxicity against human SH-SY5Y cells assessed as reduction in cell viability measured after 24 hrs by MTT assay. Format: cell-based. The essentials:
(§1)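 SH-SY5Y cells (ATCC CRL2266) in DMEM/F-12 with 10% FBS, 1% glutamax and penicillin/streptomycin, 37 °C, 5% CO2. Compounds were added to the medium (0.01, 0.05, 0.1 and 1 µM listed) for 24 or 6 h. Cells were then given 500 µg/mL MTT for 1 h and solubilized in 5% SDS, with A595 read. Saponin death-control absorbance was subtracted. IC50 reported with 95% CI and R².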
Background: Tetrazolium assays rely on reduction of a dye to a coloured formazan, in cell work by metabolically active cells.

The subject of data set [2] is SH-SY5Y. Put plainly: Cytotoxicity against human SH-SY5Y cells assessed as reduction in cell viability measured after 6 hrs by MTT assay. The settings on record: for IC50: Homo sapiens, SH-SY5Y, 6 h; for Cytotoxicity call (toxic / non-toxic): sh-sy5y. Format: cell-based. An outline of the steps:
as §1

The test system of data set [3] is SH-SY5Y. Put plainly: Cytotoxicity against human SH-SY5Y cells assessed as reduction in cell viability measured after 24 hrs by LDH release assay. Format: cell-based. An outline of the steps:
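SH-SY5Y cells in DMEM/F-12 with 10% FBS at 37 °C, 5% CO2, exposed to compounds in the medium for 24 h. LDH release was measured with a commercial LDH-cytotoxicity kit per its protocol as the viability indicator. IC50 reported with 95% CI and R².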
(LDH in the medium is a marker of cell lysis.)

Data set [4] concerns SH-SY5Y. Put plainly: Induction of apoptosis in human SH-SY5Y cells assessed as decrease in viable cells at 10 uM measured after 6 hrs by Annexin V-FITC/propidium iodide staining based flow cytometry. Format: cell-based. An outline of the steps:
(§2)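 SH-SY5Y cells (1×10^6 per well) were treated with 10 µM for 6 h, washed in PBS, and stained with annexin V-FITC/propidium iodide in binding buffer for 15 min. Imaging flow cytometry counted 10000 events. Viable, apoptotic and necrotic populations are given as % of untreated cells, mean ± SEM of three independent experiments in triplicate.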

Data set [5] relates to SH-SY5Y. Put plainly: Induction of apoptosis in human SH-SY5Y cells assessed as increase in apoptotic cells at 10 uM measured after 6 hrs by Annexin V-FITC/propidium iodide staining based flow cytometry. Format: cell-based. The essentials: as §2
Data set [6] has as its system SH-SY5Y. Put plainly: Induction of apoptosis in human SH-SY5Y cells assessed as increase in necrotic cells at 10 uM measured after 6 hrs by Annexin V-FITC/propidium iodide staining based flow cytometry. Format: cell-based. The essentials:
as §2

The test system of data set [7] is SH-SY5Y. Put plainly: Induction of autophagy in human SH-SY5Y cells assessed as increase in LC3-2/LC3-1 ratio at 10 uM measured after 6 hrs by Western blot analysis. Format: functional, cell-based. An outline of the steps: (§3)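 SH-SY5Y cells were treated with 10 µM for 6 h and lysed in ice-cold hypotonic Tris buffer (pH 7.4) with 1% Triton X-100 and inhibitors. The cytosolic fraction was taken at 3000 rpm; membrane fraction came via nuclear extraction buffer. 20 µg protein was run on 10% SDS-PAGE with chemiluminescent detection. Read-outs were LC3II/LC3I ratio or % of untreated (p-mTOR, p62); three experiments in triplicate, blots run in duplicate.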
In general terms: Immunoblotting shows a protein as a band on a membrane.

In data set [8] the test system is SH-SY5Y. Put plainly: Induction of autophagy in human SH-SY5Y cells assessed as phosphorylated mTOR level at 10 uM measured after 6 hrs by Western blot analysis (reference value: 100%). Format: functional. The essentials:
as §3

Data set [9] concerns SH-SY5Y. Put plainly: Induction of autophagy in human SH-SY5Y cells assessed as increase in cytoplasmic p62 levels at 10 uM measured after 6 hrs by Western blot analysis. Format: functional, cell-based. An outline of the steps:
as §3

The test system of data set [10] is SH-SY5Y. Put plainly: Induction of autophagy in human SH-SY5Y cells assessed as decrease in cytoplasmic p62 levels at 10 uM measured after 6 hrs by Western blot analysis. Format: functional. Also on record: scale not given: the % may be the effect or the level left. The settings on record: in the assay text read “membrane” for “cytoplasmic”. The essentials: as §3

For data set [11], the system named is SH-SY5Y. Put plainly: Effect on mitochondrial membrane potential in human SH-SY5Y cells up to 10 uM measured after 6 hrs by TMRM assay.
Data set [12] relates to SH-SY5Y. Put plainly: Effect on cell viability in human SH-SY5Y cells up to 10 uM after 6 hrs by MTT assay. The data set is classed as cell-based.
For data set [13], the system named is SH-SY5Y. Put plainly: Inhibition of reactive oxygen species production in human SH-SY5Y cells up to 10 uM measured after 6 hrs by DCFH-DA dye based fluorescence assay relative to control. The data set is classed as cell-based. More on the design: scale not given: the % may be the effect or the level left. An outline of the steps:
(§4)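 SH-SY5Y cells were exposed to compounds (6 h; 1 h also run), washed in saline, and loaded with 20 µM DCF-DA for 30 min at 37 °C. They were then held 30 min at room temperature for de-esterification. DCF fluorescence was read at 475 nm excitation and 525 nm emission, expressed as % of diluent-treated controls, with four independent experiments in triplicate.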

Data set [14] relates to SH-SY5Y. Put plainly: Effect on cell viability in human SH-SY5Y cells up to 10 uM after 1 hr by MTT assay. Format: cell-based.
Data set [15] concerns SH-SY5Y. Put plainly: Inhibition of reactive oxygen species production in human SH-SY5Y cells up to 10 uM measured after 1 hr by DCFH-DA dye based fluorescence assay. Format: cell-based. An outline of the steps:
as §4

For data set [16], the system named is SH-SY5Y. Put plainly: Induction of autophagy in human SH-SY5Y cells assessed as LC3-2/LC3-1 ratio at 10 uM measured after 6 hrs by Western blot analysis (reference value: 2.6 +/- 0.3). Format: functional.
For data set [17], the system named is SH-SY5Y. Put plainly: Cytotoxicity against human SH-SY5Y cells assessed as decrease in cell viability at 10 uM measured after 6 to 24 hrs by MTT assay relative to control. Format: cell-based.
Where [18] appears, read: Homo sapiens, SH-SY5Y, 24 h, read-out: IC50.

Activity calls are given as the source filed them. No cut-off for these calls is given here. Numbered stars: 1 amine (or outer) side, 2 acyl side, 3 side chain; on linkers, the order of the positions; unused ones are H or OH. Square brackets hold non-standard residues; d marks the D form. Peptide text beside a SMILES is read from it. dβ3hAhp = CCCCC[C@H](CC(=O)[*:2])N[*:1]; d(aIle) = CC[C@H](C)[C@@H](N)C(=O)O; Hyp = O=C(O)[C@@H]1C[C@@H](O)CN1; X1 = C/C=C(/N[*:1])C(=O)[*:2]; hSer = N[C@@H](CCO)C(=O)O

As for `C/C=C1/NC(=O)[C@H](CCO)NC(=O)C[C@@H](CCCCC)NC(=O)CNC(=O)[C@H](CC(C)C)NC(=O)[C@@H]([C@@H](C)CC)NC(=O)[C@H](C(C)C)NC(=O)[C@@H](CC(C)C)NC(=O)[C@@H](Cc2ccccc2)NC(=O)[C@H](CCO)NC(=O)[C@@H]2C[C@@H](O)CN2C1=O`, the half-maximal inhibitory concentration (IC50) (as a rule, the concentration that inhibits the measured activity by half) with SH-SY5Y [1] (setting [18]) turned out to be 0.6 µM; in the data set with SH-SY5Y [2] it was 1300 nM; in the data set with SH-SY5Y [3] (setting [18]), 3.6 µM. Also, the Activity entry with SH-SY5Y [4] is “Toxic”; in the data set with SH-SY5Y [5], “Non-Toxic”; in the data set on SH-SY5Y [6] it was “Non-Toxic”; with SH-SY5Y [8] it was 73.1%; with SH-SY5Y [10], 15.8%; in the data set with SH-SY5Y [11], “Toxic”. Besides, the outcome with SH-SY5Y [7] and with SH-SY5Y [9] was Active.
As for `C/C=C(/NC(=O)[C@H](CCO)NC(=O)C[C@H](N)CCCCC)C(=O)N1C[C@H](O)C[C@H]1C(=O)N[C@@H](CCO)C(=O)N[C@H](Cc1ccccc1)C(=O)N[C@H](CC(C)C)C(=O)N[C@H](C(=O)N[C@@H](C(=O)N[C@@H](CC(C)C)C(=O)O)[C@@H](C)CC)[C@@H](C)CC`, the IC50 entry in the data set on SH-SY5Y [1] (sh-sy5y) is “Toxic”; with SH-SY5Y [3] (sh-sy5y) it was “Non-Toxic”. In the data set with SH-SY5Y [2], the “Cytotoxicity call (toxic / non-toxic)” value is recorded as “Toxic”. The Activity result is “Non-Toxic” with SH-SY5Y [12]; 40% in the data set with SH-SY5Y [13]; “Non-Toxic” in the data set with SH-SY5Y [14]; “Toxic” in the data set on SH-SY5Y [15]; 70.3% in the data set with SH-SY5Y [8]; 50% in the data set with SH-SY5Y [17]. In the data set on SH-SY5Y [11], the Activity entry is “Toxic”. For the same compound, the Ratio in the data set on SH-SY5Y [16] was found to be 6.7. The result in the data set on SH-SY5Y [9] and in the data set with SH-SY5Y [10] was Active.
As to `C/C=C1/NC(=O)[C@H](CCO)NC(=O)C[C@@H](CCCCC)NC(=O)CNC(=O)[C@H](CC(C)C)NC(=O)[C@@H](C(C)C)NC(=O)[C@H]([C@@H](C)CC)NC(=O)[C@@H](CC(C)C)NC(=O)[C@@H](Cc2ccccc2)NC(=O)[C@H](CCO)NC(=O)[C@@H]2C[C@@H](O)CN2C1=O`, the IC50 turned out to be 5.6 µM in the data set with SH-SY5Y [1] (setting [18]), 3700 nM in the data set with SH-SY5Y [2] and 12.4 µM in the data set on SH-SY5Y [3] (setting [18]). Further, the Activity entry in the data set on SH-SY5Y [13] is listed as “Toxic”; with SH-SY5Y [14] it was “Non-Toxic”; with SH-SY5Y [15], “Toxic”; in the data set with SH-SY5Y [4] it was “Toxic”; in the data set on SH-SY5Y [5], “Non-Toxic”; in the data set on SH-SY5Y [6] it was “Non-Toxic”. Further, the Activity in the data set on SH-SY5Y [8] was 70.7%; with SH-SY5Y [11], “Toxic”. Besides, in the data set with SH-SY5Y [16], the Ratio was 6.4. In addition, the result with SH-SY5Y [9] and in the data set with SH-SY5Y [10] was Active.
In the case of `C/C=C1/NC(=O)[C@H](CCO)NC(=O)C[C@@H](CCCCC)NC(=O)CNC(=O)[C@H](CC(C)C)NC(=O)[C@@H]([C@@H](C)CC)NC(=O)[C@H]([C@@H](C)CC)NC(=O)[C@@H](CC(C)C)NC(=O)[C@@H](Cc2ccccc2)NC(=O)[C@H](CCO)NC(=O)[C@@H]2C[C@@H](O)CN2C1=O` [LAXAPHYCIN A] (cyclo(G[dβ3hAhp][hSer][X1][Hyp][hSer][dF][dL]I[d(aIle)]L)), the IC50 entry with SH-SY5Y [1] (sh-sy5y) and in the data set with SH-SY5Y [3] (sh-sy5y) was “Non-Toxic” each time. The “Cytotoxicity call (toxic / non-toxic)” value with SH-SY5Y [2] is reported as “Non-Toxic”.
`C/C=C(/NC(=O)[C@H](CCO)NC(=O)C[C@H](N)CCCCC)C(=O)N1C[C@H](O)C[C@H]1C(=O)N[C@@H](CCO)C(=O)N[C@H](Cc1ccccc1)C(=O)N[C@H](CC(C)C)C(=O)N[C@H](C(=O)N[C@@H](C(=O)O)[C@@H](C)CC)[C@@H](C)CC`: the IC50 result with SH-SY5Y [1] (sh-sy5y) and with SH-SY5Y [3] (sh-sy5y) was “Non-Toxic” each time. In the data set with SH-SY5Y [2], the “Cytotoxicity call (toxic / non-toxic)” value is given as “Non-Toxic”.
